UHRF1 binding = UHRF1 methylated DNA binding inhibitors, primary screen, counter-screen for MBD2 inhibitor project, biochemical, TR-FRET, human UHRF1, single concentration; E3 ubiquitin-protein ligase UHRF1 (Homo sapiens), Q96T88; UHRF1 binding to methylated oligo; inhibition, % at 4.4 µM; 0.75% of 370,000 active; AID 687016, 2013; in the data active = inhibition above about 21%;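 also: UHRF1 SRA domain binding a hemimethylated CpG hairpin DNA probe; 0% = median of test compound wells and 100% = reference inhibitor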
TDP2 absorb = human TDP2 enzyme inhibitors, primary screen, biochemical, epi absorbance, recombinant enzyme. T5PNP hydrolysis, p-nitrophenol absorbance 415 nm. AID 720702, 2013. inhibition, % at 12.8 µM. 0.34% of 370,000 active. Tyrosyl-DNA phosphodiesterase 2 (Homo sapiens), O95551;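 active = inhibition above the mean of all tested compounds plus 3 SD, set per campaign, cut at about 25% in these data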;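 also: 0% = DMSO with enzyme and 100% = buffer with substrate but no TDP2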
Target sequence (O95551 whole entry, looked up): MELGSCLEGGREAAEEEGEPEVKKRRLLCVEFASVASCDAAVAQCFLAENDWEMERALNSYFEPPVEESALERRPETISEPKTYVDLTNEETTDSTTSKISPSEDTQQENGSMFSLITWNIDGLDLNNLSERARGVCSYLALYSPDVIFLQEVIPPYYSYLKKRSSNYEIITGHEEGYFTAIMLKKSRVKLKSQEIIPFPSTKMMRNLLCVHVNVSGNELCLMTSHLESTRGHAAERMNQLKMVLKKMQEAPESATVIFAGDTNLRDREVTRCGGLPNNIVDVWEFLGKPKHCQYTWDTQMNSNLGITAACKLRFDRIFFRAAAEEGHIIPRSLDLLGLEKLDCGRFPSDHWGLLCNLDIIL
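Test system: Human TDP2 enzyme | Reagent: 5 mM T5PNP | Compound dosing: 12.8 µM single point, 1% DMSO | Incubation: Enzyme reaction with compound for 2 h at 37 °C | Technique: p-Nitrophenol epi absorbance | Read-out: % inhibition relative to enzyme-containing and enzyme-free wells | Benchmarks: High control without enzyme, low control DMSO plus TDP2 | Replicates: Singlicate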
MBD2 DNA inh = inhibitors of MBD2 binding to methylated DNA, primary screen, biochemical, TR-FRET, DNA-binding domain, human | MBD2 binding to methylated oligonucleotide | inhibition, % at 4.4 µM | AID 686964, 2013 | 0.31% of 370,000 active; in the data active = inhibition above about 13%
PRMT1 inh = PRMT1 methyltransferase inhibitors, primary screen, biochemical, fluorescence polarization; Protein arginine N-methyltransferase 1 (Homo sapiens), Q99873; recombinant PRMT1, activity-based probe fluorescence polarization; inhibition, % at 2.79 µM; 1.3% of 370,000 active; AID 652257, 2013;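 active = inhibition above about 21% made by adding two undisclosed values, limit read from the data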
SIAE primary = human SIAE inhibitors, primary screen, biochemical, fluorescence polarization, FP-Rh probe, 1536-well HTS. 0.69% of 370,000 active. SIAE FP-Rh probe binding. inhibition, % at 9.66 µM. Sialate O-acetylesterase (Homo sapiens), Q9HAT2;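 active = inhibition above a cutoff: mean of compounds within the control limits plus 3 SD of those, cut at about 17% in these data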;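 also: 0% = plate median of compound wells and 100% = probe without SIAE protein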
LEDGF integ inh = blockers of LEDGF/p75-dependent integrase strand transfer – biochemical, TR-FRET, high throughput, primary screen | HIV-1 integrase (with human LEDGF/p75) | inhibition, % at 3.7 µM | TR-FRET IN-LEDGF/p75 DNA integration, Eu/Cy5 | 0.64% of 370,000 active;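 active = inhibition above the screen-wide mean plus 3 SD, cut at about 13% in these data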;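 also: signal is the Cy5 over europium emission ratio at 671 and 618 nm; 0% = plate median of compound wells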
PRMT1 inh conf = PRMT1 methyltransferase inhibitors, confirmation, biochemical, fluorescence polarization, triplicate; shares compounds with PRMT1 inh; recombinant His-PRMT1, activity-based probe fluorescence polarization; inhibition, % at 2.79 µM; 42% of 3,300 active; AID 687036, 2013;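 active = mean inhibition across replicates above the hit cutoff derived for the earlier primary screen, cut at about 22% in these data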
UHRF1 ctr MBD2 = UHRF1 methylated DNA binding inhibitors, counter-screen for MBD2 inhibitor project, biochemical, TR-FRET, human UHRF1; shares compounds with MBD2 DNA inh; UHRF1 binding to methylated oligonucleotide; inhibition, % at 4.4 µM; 25% of 1,000 active; in the data active = inhibition above about 21%;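 also: UHRF1 SRA domain binding a labeled hemimethylated CpG hairpin DNA; 0% = vehicle only and 100% = reference inhibitor with vehicle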
MBD2 confirm = inhibitors of MBD2 binding to methylated DNA, confirmation, biochemical, TR-FRET, DNA-binding domain, human; shares compounds with MBD2 DNA inh; TR-FRET MBD2-DBD binding to methylated oligonucleotide; inhibition, % at 4.4 µM; 26% of 1,000 active; AID 720531, 2013
IN multimer act = HIV-1 IN multimer formation enhancers, counter-screen for LEDGF/p75 integration inhibitor project, biochemical, TR-FRET | 17% of 2,000 active | shares compounds with LEDGF integ inh | activation, % at 7.7 µM | TR-FRET HIV-1 integrase multimerization; in the data active = activation above about 8.9%
TRFRET interf = TR-FRET optical interference artefacts, confirmation, artefact control for LEDGF/p75-dependent integration inhibitor project, biochemical, HIV-1 IN multimerization | inhibition, % at 7.7 µM | shares compounds with LEDGF integ inh | TR-FRET optical interference counterscreen | 2,000 tested, under 10 active;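 active = inhibition above the mean over all tested compounds plus 3 SD, which no compound reached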;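 also: 0% = integrase with antibodies and DMSO and 100% = antibodies without integrase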
LEDGF integ conf = inhibitors of HIV-1 IN-LEDGF/p75 DNA integration, confirmation, biochemical, TR-FRET | shares compounds with LEDGF integ inh | TR-FRET LEDGF/p75-dependent HIV-1 integration | inhibition, % at 3.7 µM | 36% of 2,000 active | AID 1053136, 2014
SIAE inh conf = human SIAE inhibitors, retest, confirmation, biochemical, fluorescence polarization, FP-Rh probe, triplicate; shares compounds with SIAE primary; SIAE FP-Rh activity-based probe; inhibition, % at 9.66 µM; 13% of 2,300 active; AID 1117263, 2014;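 active = mean inhibition of the replicates above the hit cutoff set in the primary screen, cut at about 17% in these data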;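 also: 0% = SIAE with DMSO and probe and 100% = probe without SIAE; inhibitors lower polarization as more probe stays unbound to SIAE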
The depositor's hits bear a star; nt = not tested or not shown. Most compounds without a hit are left out; they make up all but 3.3% or so of the library. Rule as the data show it, unless noted: active = inhibition above about 14%; inactive = the rest.

SMILES | UHRF1 binding | TDP2 absorb | MBD2 DNA inh | PRMT1 inh | SIAE primary | LEDGF integ inh | UHRF1 ctr MBD2 | MBD2 confirm | others
O=C(N/N=C/C1CC=CCC1)c1ccc(O)cc1O (stereo not drawn) | 0 | 1 | 3 | 0 | 13 | 0 | nt | nt
COc1ccccc1/C=C/CN1CCCC(CO)(CCc2ccccc2)C1 (stereo not drawn) | -2 | -10 | -2 | -3 | 2 | 2 | nt | nt
CCOC(=O)C1Nc2ccc(Br)cc2C2C=CCC12 (stereo not drawn) | 0 | -6 | 1 | 30* | 20* | -2 | nt | nt | PRMT1 inh conf=26*;SIAE inh conf=6
O=C(CCc1ccc(S(=O)(=O)N2CCOCC2)cc1)N/N=C/c1ccc(O)c(O)c1O | 1 | -5 | -3 | 33* | 28* | 17* | nt | nt | PRMT1 inh conf=50*;IN multimer act=18*;TRFRET interf=-66;LEDGF integ conf=27*;SIAE inh conf=15
CCSc1ccc(-c2ccco2)nn1 | -6 | 6 | -1 | 3 | -2 | -1 | nt | nt
O=C1CN(S(=O)(=O)c2cc(Br)ccc2Br)CCN1 | -1 | -8 | -2 | -7 | -1 | 0 | nt | nt
COc1cc(C(=O)OCC(=O)N2CCCC2=O)cc(OC)c1C | 12 | 1 | 4 | 96* | 17* | -1 | nt | nt | PRMT1 inh conf=-1;SIAE inh conf=-2
Cc1ccccc1CN1CCCCC(NC(=O)c2cccc(C(F)(F)F)c2)C1=O (stereo not drawn) | -2 | 2 | -4 | -5 | 0 | 2 | nt | nt
CCOc1ccc(Nc2ccc(N)c(S(=O)(=O)O)c2)cc1 | 17 | -5 | 0 | 36* | 21* | 38* | nt | nt | PRMT1 inh conf=10;IN multimer act=14*;TRFRET interf=-69;LEDGF integ conf=19*;SIAE inh conf=9
Cc1ccc(C2=CCN(C)C(=O)N2c2ccc(Br)cc2)cc1 | 3 | -6 | 6 | 6 | 6 | -3 | nt | nt
CCCn1c(CNC(=O)c2ccccc2)nc2ccccc21 | -3 | -1 | -4 | -3 | 1 | -2 | nt | nt
O=C(CCc1ccccc1)N[C@H]1[C@H](OC(=O)c2ccco2)CCC[C@@]12C(=O)N(Cc1ccccc1)c1ccccc12 | -4 | 11 | 1 | -3 | -7 | 5 | nt | nt
CC(C)C1Nc2c(O)cc(Cl)c([N+](=O)[O-])c2C2C=CCC21 (stereo not drawn) | -5 | 3 | -5 | 30* | 22* | 26* | nt | nt | PRMT1 inh conf=20;IN multimer act=1;TRFRET interf=-4;LEDGF integ conf=11;SIAE inh conf=4
COc1ccc(N=Nc2nc3ccc(Br)cc3n2C)cc1 | 0 | -6 | -4 | 133* | 18* | 7 | nt | nt | PRMT1 inh conf=7;SIAE inh conf=0
O=C1c2ccccc2-c2onc3ccc(N4CCCC4)c1c23 | 23* | 17 | 1 | 90* | 76* | -4 | nt | nt | PRMT1 inh conf=74*;SIAE inh conf=56*
O=C1CCC(C(=O)Nc2cccc(S(=O)(=O)Nc3ccccc3F)c2)=NN1 | 3 | -1 | -2 | 31* | 24* | -3 | nt | nt | PRMT1 inh conf=21;SIAE inh conf=3
CCC[C@H]1[C@@H](OC(=O)NCc2cccs2)CC[C@@]23CCCN2C(=O)CCC[C@@H]13 | 2 | -11 | 2 | -1 | 2 | 7 | nt | nt
CCOC(=O)C(=C1Nc2ccccc2N1)n1c(-c2ccco2)nc2ccccc21 | -7 | 1 | -2 | 29* | 18* | 3 | nt | nt | PRMT1 inh conf=88*;SIAE inh conf=-2
CCn1nc([N+](=O)[O-])c(C(C#N)c2nc3cc(C(F)(F)F)ccc3s2)c(Cl)c1=O (stereo not drawn) | -6 | 22 | 0 | 28* | 23* | 1 | nt | nt | PRMT1 inh conf=31*;SIAE inh conf=18*
CCCCn1c(=O)[nH]c2nc3cc(N)ccc3nc2c1=O | -109 | -10 | -40 | 149* | 31* | 17* | nt | nt | PRMT1 inh conf=143*;IN multimer act=4;TRFRET interf=-20;LEDGF integ conf=9;SIAE inh conf=10
COc1cc(SSc2cc(OC)cc([N+](=O)[O-])c2N)c(N)c([N+](=O)[O-])c1 | -21 | -11 | -24 | 76* | 25* | 1 | nt | nt | PRMT1 inh conf=90*;SIAE inh conf=2
O=C(COc1ccc(S(=O)(=O)N2CCCCC2)cc1Cl)N1CCCC1 | 2 | -11 | 2 | 3 | 1 | -9 | nt | nt
COc1cccc(/C=N/N2CCN(c3ccc(Cl)cc3)CC2)c1OC | 3 | -18 | 3 | -5 | 9 | 3 | nt | nt
CN(Cc1ccccc1)C(=O)OCc1cn(Cc2c(F)cccc2F)nn1 | -1 | -6 | -3 | 0 | 3 | -3 | nt | nt
COc1ccccc1N(O)C1CC(=O)N(c2ccc(Br)cc2)C1=O (stereo not drawn) | -6 | 16 | -6 | 42* | 20* | 1 | nt | nt | PRMT1 inh conf=50*;SIAE inh conf=9
